Counter-ions that a name gives are not always drawn. Where a SMILES comes first, the peptide text is derived from it.
How the values were obtained:
[1] = system: muscarinic acetylcholine receptors; assay: HTRF Gq IP1 assay, positive control; assay type: cell-based; details: endogenous receptors (mAChR1, mAChR3 and mAChR5) in HEK293A cells
Method in brief: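 Carbachol, added at 2× final concentration in HBSS/20 mM HEPES/1 mM CaCl2/1 mM MgCl2/0.01% pluronic acid, pH 7.4, acted on 20 000 HEK293A-GPR15 cells/well with 30 mM LiCl for 30 min at 37 °C. HTRF IP1 detection ran 1 h in the dark at room temperature (665/615 nm). IP1 from a standard curve, buffer-corrected and normalized to the carbachol maximum; 3–5 experiments in triplicate.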

β2‐adrenergic receptor = assay: HTRF Gs cAMP assay, positive control; assay type: cell-based; details: endogenous receptor in HEK293A cells
Method in brief: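 Run like the Gi cAMP assay without forskolin. HEK293A-GPR15 cells in HBSS/HEPES buffer with 100 μM IBMX, pH 7.4, were stimulated with isoproterenol via the endogenous β2-adrenergic receptor, 30 min at room temperature. HTRF cAMP detection ran 1 h in the dark (665/615 nm). cAMP from a standard curve, buffer-corrected and normalized to the isoproterenol maximum; 3–5 experiments in triplicate.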

GPR15 receptor (Gi/o) = biological target: T1, GPR15 receptor (Gi/o) (Homo sapiens, UniProt P49685); assay: HTRF Gi cAMP assay; assay type: cell-based
T1 sequence (P49685 1-360): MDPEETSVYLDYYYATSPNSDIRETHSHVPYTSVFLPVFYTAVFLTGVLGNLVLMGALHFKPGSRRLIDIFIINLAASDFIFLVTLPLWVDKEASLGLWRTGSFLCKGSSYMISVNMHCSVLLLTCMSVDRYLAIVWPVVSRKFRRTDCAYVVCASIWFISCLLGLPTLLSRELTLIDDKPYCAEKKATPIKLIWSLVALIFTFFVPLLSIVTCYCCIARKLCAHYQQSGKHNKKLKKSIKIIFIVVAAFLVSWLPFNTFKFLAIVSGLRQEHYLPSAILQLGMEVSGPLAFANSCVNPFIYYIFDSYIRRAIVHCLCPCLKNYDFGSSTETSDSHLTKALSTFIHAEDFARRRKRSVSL
Method in brief: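 HEK293A cells stably expressing human GPR15 (G418-selected) were harvested non-enzymatically. Where stated, cells were pretreated 24 h with PTX 100 ng/ml. 4000 cells/well in HBSS/20 mM HEPES/1 mM CaCl2/1 mM MgCl2/100 μM IBMX, pH 7.4, were mixed with threefold-diluted peptide in ligand buffer containing 3 μM forskolin, 30 min at room temperature. HTRF cAMP detection ran 1 h in the dark. Standard-curve cAMP was normalized to forskolin and given a four-parameter EC50 fit; triplicates, 3–5 experiments.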

GPR15 receptor / GoA = GPR15 receptor / GoA (Homo sapiens, UniProt P49685); assay: BRET G protein activation assay, GoA; assay type: cell-based
Method in brief: (§1)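 HEK293A cells transfected 20–24 h before assay with GPR15 (1.26 μg), Venus(155–239)-Gβ1, Venus(1–155)-Gγ2 and masGRK3ct-Nluc (0.21 μg each), and an optimized amount of the Gα DNA. Cells were given furimazine (1:250) for 3 min, then rising agonist concentrations. BRET ratio is 535/475 nm emission. Emax per concentration was buffer-corrected, normalized to the maximum, and fitted with a four-parameter model. 3–5 independent experiments, 2–3 replicates.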

GPR15 receptor / Gi3 = GPR15 receptor / Gi3 (Homo sapiens, UniProt P49685); assay: BRET G protein activation assay, Gi3; assay type: cell-based, human (GPR15); rat (Gi3)
Method in brief: as §1

GPR15 receptor / Gi2 = GPR15 receptor / Gi2 (Homo sapiens, UniProt P49685); assay: BRET G protein activation assay, Gi2; assay type: cell-based, human (GPR15); rat (Gi2)
Method in brief: as §1

GPR15 receptor / Gi1 = GPR15 receptor / Gi1 (Homo sapiens, UniProt P49685); assay: BRET G protein activation assay, Gi1; assay type: cell-based, human (GPR15); rat (Gi1)
Method in brief: as §1

GPR15 receptor / GoB = GPR15 receptor / GoB (Homo sapiens, UniProt P49685); assay: BRET G protein activation assay, GoB; assay type: cell-based
Method in brief: as §1

[2] = biological target: T2, G protein-coupled receptor 15 (GPR15) (human) (UniProt P49685)
T2 sequence: T1 sequence (P49685 1-360)

Chain of GPR15 receptor / GoB (P09471 2-354 isoform P09471-2 partner limits assumed, one chain of several): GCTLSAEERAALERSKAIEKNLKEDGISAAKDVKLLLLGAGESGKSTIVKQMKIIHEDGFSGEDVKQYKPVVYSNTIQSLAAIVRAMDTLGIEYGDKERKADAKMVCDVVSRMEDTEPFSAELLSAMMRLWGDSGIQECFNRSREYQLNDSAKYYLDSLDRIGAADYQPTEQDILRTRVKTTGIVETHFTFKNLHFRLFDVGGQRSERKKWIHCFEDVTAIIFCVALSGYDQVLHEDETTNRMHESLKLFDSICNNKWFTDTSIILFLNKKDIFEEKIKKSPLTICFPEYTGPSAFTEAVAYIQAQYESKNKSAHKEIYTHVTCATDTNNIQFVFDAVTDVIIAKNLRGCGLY
Chain of GPR15 receptor / GoB (P62873 2-340 partner limits assumed, one chain of several): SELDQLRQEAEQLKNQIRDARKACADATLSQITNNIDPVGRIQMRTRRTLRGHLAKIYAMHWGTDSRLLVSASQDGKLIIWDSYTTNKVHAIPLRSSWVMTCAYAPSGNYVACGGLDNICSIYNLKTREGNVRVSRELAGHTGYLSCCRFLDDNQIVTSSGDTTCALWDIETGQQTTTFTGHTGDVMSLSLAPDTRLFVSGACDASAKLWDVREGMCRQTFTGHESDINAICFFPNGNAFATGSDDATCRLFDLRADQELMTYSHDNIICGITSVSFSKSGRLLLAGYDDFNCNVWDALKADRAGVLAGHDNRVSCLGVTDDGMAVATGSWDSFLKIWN
Chain of GPR15 receptor / GoB (P59768 2-68 partner limits assumed, one chain of several): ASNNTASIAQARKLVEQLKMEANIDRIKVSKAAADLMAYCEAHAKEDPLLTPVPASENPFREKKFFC
Chain of GPR15 receptor / Gi1 (P10824 2-354 partner limits assumed, one chain of several): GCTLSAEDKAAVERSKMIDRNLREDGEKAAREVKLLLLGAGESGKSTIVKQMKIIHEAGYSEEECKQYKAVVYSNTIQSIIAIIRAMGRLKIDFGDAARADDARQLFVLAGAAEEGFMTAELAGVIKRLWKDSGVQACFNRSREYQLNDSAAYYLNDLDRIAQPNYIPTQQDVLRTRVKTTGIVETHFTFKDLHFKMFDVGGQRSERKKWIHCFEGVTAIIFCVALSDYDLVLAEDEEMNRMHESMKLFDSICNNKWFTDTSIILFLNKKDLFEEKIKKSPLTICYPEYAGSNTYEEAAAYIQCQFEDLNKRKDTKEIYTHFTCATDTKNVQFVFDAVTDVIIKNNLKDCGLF
Chain of GPR15 receptor / Gi1 (P62873 2-340 partner limits assumed, one chain of several): as the sequence (P62873 2-340 partner limits assumed, one chain of several) above
Chain of GPR15 receptor / Gi1 (P59768 2-68 partner limits assumed, one chain of several): as the sequence (P59768 2-68 partner limits assumed, one chain of several) above
Chain of GPR15 receptor / Gi2 (P04897 2-355 partner limits assumed, one chain of several): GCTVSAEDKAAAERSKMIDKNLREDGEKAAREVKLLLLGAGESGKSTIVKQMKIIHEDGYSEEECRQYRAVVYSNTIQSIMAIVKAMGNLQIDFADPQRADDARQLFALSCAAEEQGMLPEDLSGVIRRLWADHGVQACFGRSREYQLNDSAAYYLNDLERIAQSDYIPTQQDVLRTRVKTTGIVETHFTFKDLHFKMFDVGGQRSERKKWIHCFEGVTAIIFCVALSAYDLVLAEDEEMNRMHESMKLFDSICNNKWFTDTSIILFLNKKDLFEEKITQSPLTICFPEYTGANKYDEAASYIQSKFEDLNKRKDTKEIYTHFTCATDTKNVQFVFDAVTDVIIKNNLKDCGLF
Chain of GPR15 receptor / Gi2 (P62873 2-340 partner limits assumed, one chain of several): as the sequence (P62873 2-340 partner limits assumed, one chain of several) above
Chain of GPR15 receptor / Gi2 (P59768 2-68 partner limits assumed, one chain of several): as the sequence (P59768 2-68 partner limits assumed, one chain of several) above
Chain of GPR15 receptor / Gi3 (P08753 2-354 partner limits assumed, one chain of several): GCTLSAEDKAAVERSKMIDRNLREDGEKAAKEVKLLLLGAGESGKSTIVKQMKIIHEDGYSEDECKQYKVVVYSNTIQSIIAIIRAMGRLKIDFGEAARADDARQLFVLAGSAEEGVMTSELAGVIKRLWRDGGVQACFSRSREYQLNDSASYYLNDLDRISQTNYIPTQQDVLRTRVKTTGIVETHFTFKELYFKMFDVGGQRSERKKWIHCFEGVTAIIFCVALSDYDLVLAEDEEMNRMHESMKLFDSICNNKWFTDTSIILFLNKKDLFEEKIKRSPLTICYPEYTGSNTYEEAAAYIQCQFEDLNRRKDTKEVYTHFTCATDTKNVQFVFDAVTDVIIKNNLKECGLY
Chain of GPR15 receptor / Gi3 (P62873 2-340 partner limits assumed, one chain of several): as the sequence (P62873 2-340 partner limits assumed, one chain of several) above
Chain of GPR15 receptor / Gi3 (P59768 2-68 partner limits assumed, one chain of several): as the sequence (P59768 2-68 partner limits assumed, one chain of several) above
Chain of GPR15 receptor / GoA (P09471 2-354 partner limits assumed, one chain of several): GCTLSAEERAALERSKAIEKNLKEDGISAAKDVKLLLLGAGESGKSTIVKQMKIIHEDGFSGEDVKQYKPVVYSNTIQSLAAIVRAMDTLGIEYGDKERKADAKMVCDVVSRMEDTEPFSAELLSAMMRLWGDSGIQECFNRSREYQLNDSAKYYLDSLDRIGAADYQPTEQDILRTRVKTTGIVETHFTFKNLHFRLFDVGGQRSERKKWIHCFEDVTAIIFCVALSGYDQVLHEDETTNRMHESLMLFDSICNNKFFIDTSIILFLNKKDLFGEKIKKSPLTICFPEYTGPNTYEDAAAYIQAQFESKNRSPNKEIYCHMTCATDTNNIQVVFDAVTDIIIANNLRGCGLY
Chain of GPR15 receptor / GoA (P62873 2-340 partner limits assumed, one chain of several): as the sequence (P62873 2-340 partner limits assumed, one chain of several) above
Chain of GPR15 receptor / GoA (P59768 2-68 partner limits assumed, one chain of several): as the sequence (P59768 2-68 partner limits assumed, one chain of several) above

Question: Which IP1 level [1] does the source give for C[N+](C)(C)CCOC(N)=O [carbachol, carbamoylcholine chloride] here?
Answer: robust IP1 level increase

Question: Which cAMP level (β2‐adrenergic receptor) does the source give for CC(C)NCC(O)c1ccc(O)c(O)c1 (stereo not drawn) [isoproterenol, isoproterenol bitartrate salt] here?
Answer: robust cAMP level increase

Question: Which “inhibition of cAMP production in presence of PTX” value (GPR15 receptor (Gi/o); hGPR15-HEK293A, PTX 100 ng/ml for 24 h) does the source give for pertussis toxin [PTX] here?
Answer: inhibition could be eliminated

Question: What does the source list for CC(C)C[C@H](NC(=O)[C@H](C)NC(=O)CNC(=O)[C@@H]1CCCN1C(=O)[C@@H](NC(=O)[C@@H](NC(=O)[C@H](Cc1c[nH]c2ccccc12)NC(=O)[C@@H](N)CC(C)C)C(C)C)C(C)C)C(=O)N1CCC[C@H]1C(=O)N[C@@H](CCC(N)=O)C(=O)N[C@H](C(=O)O)C(C)C [GPR15L(71–81)] (H-LWVVPGALPQV-OH)?
Answer: EC50 (GPR15 receptor / GoA): 3020 nM; EC50 (GPR15 receptor / Gi3): 912 nM; EC50 (GPR15 receptor / Gi2): 1700 nM; EC50 (GPR15 receptor / Gi1): 724 nM; EC50 (GPR15 receptor (Gi/o)): 407 nM; EC50 (GPR15 receptor / GoB): 2510 nM

B1: human GPR15L(71–81) peptide (peptide)
peptide: LWVVPGALPQV
Question: B1 was tested. Which pEC50, BRET G protein activation assay, Gi1 [2] did it give?
Answer: 6.14

Question: What about the pEC50, BRET G protein activation assay, Gi2 [2] of the same molecule?
Answer: 5.77

Question: What about the pEC50, BRET G protein activation assay, Gi3 [2] of the same molecule?
Answer: 6.04

Question: And the pEC50, BRET G protein activation assay, GoA [2]?
Answer: 5.52

B2: human GPR15L(25–81) peptide (ligand)
peptide: KRRPAKAWSGRRTRLCCHRVPSPNSTNLKGHHVRLCKPCKLEPEPRLWVVPGALPQV
Question: For B2, which pEC50, BRET G protein activation assay, Gi1 [2] is on record?
Answer: 7.79

Question: And the pEC50, BRET G protein activation assay, Gi2 [2]?
Answer: 7.14

Question: What about the pEC50, BRET G protein activation assay, Gi3 [2] of the same molecule?
Answer: 7.69

Question: And the pEC50, BRET G protein activation assay, GoA [2]?
Answer: 7.28

Question: And the pEC50, BRET G protein activation assay, GoB [2]?
Answer: 7.54
